Experimental data reported in ChEMBL document CHEMBL1154279, “Cytotoxic compounds from the stems of Cinnamomum tenuifolium” (J Nat Prod, 2009).

Assays:
DU-145 = test: Cytotoxicity against human DU145 cells after 72 hrs by XTT assay; type: functional, cell-based; conditions: DU-145, 24 h, in the assay text read “after 24 hrs” for “after 72 hrs”
LNCaP = test: Cytotoxicity against human LNCAP cells after 72 hrs by XTT assay; type: functional, cell-based; conditions: 24 h, in the assay text read “after 24 hrs” for “after 72 hrs”
Summary of the method: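 Prostate cancer cells in RPMI-1640 with 10% FBS, 37 °C, 5% CO2, grown to 70–80% confluence and treated at 0.1–100 µM for 24, 48 and 72 h. XTT labeling for 4 h at 37 °C, absorbance 450 nm (reference 650 nm) against control wells. IC50 derived from the mean of eight wells; taxol and cisplatin served as positive controls.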

Structure (SMILES)	IC50 (DU-145) [µM]	IC50 (LNCaP) [µM]
C=C1OC(=O)/C(=C\CCCCCCCCCCCCC)[C@@H]1O [OBTUSILACTONE A]	68.4	36.4
CC(C)C1=CC(=O)[C@]2(C)O[C@@]1(O)[C@@H]1[C@H](C)CC[C@@H]12 [ALPINENONE]	267	67.1
